The source made the active and inactive calls. The calls are words filed in the database; no cut-off is given here.
Legend:
Rattus norvegicus [1] = assay: Hypotensive activity was evaluated in an anesthetized rat model as percent mean aortic blood pressure(mm hg) reduction 5 min after iv injection of 5 mg/kg; type: functional, Artery
In short: (§1)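 In pentobarbital-anesthetized (50 mg/kg ip), artificially ventilated male Chbb:THOM rats (200-250 g), mean aortic pressure was measured through a carotid artery cannula connected to an electromechanical transducer. Readings were taken before and 5 min after 5 mg/kg iv. Values are % change from baseline, ± SEM.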

Rattus norvegicus [2] = assay: Bradycardic activity was evaluated in an anesthetized rat model as percent heart rate(beats/min) reduction 5 min after iv injection of 5 mg/kg; type: functional
In short: (§2)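 Male Chbb:THOM rats, 200-250 g, anesthetized with pentobarbital sodium 50 mg/kg ip, with the trachea cannulated and artificial respiration given. Heart rate was recorded continuously by an ECG-triggered beat-to-beat tachograph before and at 5 and 20 min after a single iv injection of 5 mg/kg. Values are % change from pre-dose, reported ± SEM.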

[3] = (§3) delta HR Ratio measured as the ratio of delta HR(20 min)/delta HR (5 min); type: functional
In short: (§4)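 Duration-of-action index: the % heart-rate reduction at 20 min divided by that at 5 min after 5 mg/kg iv. Rats were male Chbb:THOM, pentobarbital-anesthetized and ventilated, with heart rate taken from an ECG-triggered tachograph.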

Rattus norvegicus [4] = assay: Bradycardic activity was evaluated in an anesthetized rat model as percent heart rate(beats/min) reduction 20 min after iv injection of 5 mg/kg; type: functional; in short: as §2
Rattus norvegicus [5] = species: Rattus norvegicus; assay: (§5) Ratio of heart rate reduction to mean arterial blood pressure reduction; type: functional
In short: (§6)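 Selectivity parameter S: the % heart-rate reduction divided by the % mean arterial pressure reduction, both read 5 min after 5 mg/kg iv in anesthetized, ventilated male Chbb:THOM rats. Heart rate came from an ECG-triggered tachograph and pressure from a carotid cannula.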

Rattus norvegicus [6] = assay: Bradycardic activity was evaluated in an anesthetized rat model as percent heart rate(beats/min) reduction 5 min after iv injection of 5 mg/kg of the compound; NA=Not active; type: functional, organism-based; set-up: dose 5 mg/kg; in short: as §2
Rattus norvegicus [7] = assay: Bradycardic activity was evaluated in an anesthetized rat model as percent heart rate(beats/min) reduction 20 min after iv injection of 5 mg/kg of the compound; NA= Not active; type: functional, organism-based; set-up: dose 5 mg/kg; in short: as §2
Rattus norvegicus [8] = assay: Hypotensive activity was evaluated in an anesthetized rat model as percent mean aortic blood pressure(mm hg) reduction 5 min after iv injection of 5 mg/kg of the compound; NA=Not active; type: functional, organism-based; set-up: dose 5 mg/kg; settings: Artery; in short: as §1
Rattus norvegicus [9] = assay: Bradycardic activity was evaluated in an anesthetized rat model as percent heart rate(beats/min) reduction 20 min after iv injection of 5 mg/kg of the compound; NA=Not active; type: functional, organism-based; set-up: dose 5 mg/kg; in short: as §2
[10] = as §3; in short: as §4
[11] = as §5; type: tissue-based; in short: as §6

Ratio [10]	SMILES	Delta MAP (Rattus norvegicus [1]) [%]	Delta HR (Rattus norvegicus [2]) [%]	Ratio [3]	Delta HR (Rattus norvegicus [4]) [%]	Selectivity (Rattus norvegicus [5])	Delta HR (Rattus norvegicus [6])	Delta HR (Rattus norvegicus [7])	Delta MAP (Rattus norvegicus [8])	Delta HR (Rattus norvegicus [9])	Selectivity [11]
–	COc1ccc2c(CCN(C)CCCN3CCc4cc(OC)c(OC)cc4CC3=O)csc2c1	-52	-67	0.89	-60	1.3	–	–	–	–	–
–	COc1cc2c(cc1OC)CC(=O)N(CCCN(C)CCc1c[nH]cn1)CC2	-11	–	–	–	–	inactive	inactive	–	–	–
–	COc1cc2c(cc1OC)CC(=O)N(CCCN(C)CCc1cn(C)cn1)CC2	-10	-10	1.1	-11	1	–	–	–	–	–
–	COc1cc2c(cc1OC)CC(=O)N(CCCN(C)Cc1cccnc1)CC2	–	–	–	–	–	inactive	–	inactive	inactive	–
0.88	COc1cc2c(cc1OC)CC(=O)N(CCCN(C)CCc1c[nH]c3c(C)cccc13)CC2	-26	-50	–	-44	–	–	–	–	–	1.9
–	COc1cc2c(cc1OC)CC(=O)N(CCCN(C)Cc1ccccn1)CC2	–	–	–	–	–	inactive	–	inactive	inactive	–

Source: ChEMBL document CHEMBL1125645, “Specific bradycardic agents. 2. Heteroaromatic modifications in the side chain of specific bradycardic benzazepinones: chemistry, pharmacology, and structure-activity relationships” (1991)
